# Bioassay records deposited in PubChem by The Scripps Research Institute Molecular Screening Center.
# pPAFAH FP inh – pPAFAH (human) enzyme inhibition; inhibition, % at 3.39 µM; recombinant pPAFAH, FP-rhodamine probe fluorescence polarization; hit rate 1.5% among 330,000;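 active = inhibition above the mean inhibition across the screen plus 3 SD, cut at about 25% in these data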;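 note: inhibitors block binding of the rhodamine activity-based probe so polarization drops; 0% = enzyme with DMSO and 100% = wells lacking pPAFAH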
# TCR CD3 inh – blocks the human TCR-CD3 interaction. TAMRA-labeled TCR probe fluorescence, biochemical. inhibition, % at 9.4 µM. hit rate 0.37% among 360,000. AID 651800; in the data active = inhibition above about 19%;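 note: recombinant mutant TCR 2C K166C tagged with TAMRA read by polarization; 0% = receptor in buffer alone and 100% = receptor with positive control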
# HTRA1 inhibitor – HTRA1 (human) protease inhibition; hit rate 0.5% among 340,000; AID 504803; recombinant HTRA1, FP-rhodamine activity-based probe, fluorescence polarization; inhibition, % at 5.96 µM; Q92743; in the data active = inhibition above about 36%;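 note: 0% = enzyme with DMSO and 100% = wells lacking enzyme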
# mABHD4 FP – inhibits mouse alpha/beta hydrolase domain 4 | Q8VD66 | hit rate 0.54% among 370,000 | inhibition, % at 8.92 µM | purified mABHD4, FP-Rh probe fluorescence polarization;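 active = inhibition exceeding the mean over every tested compound plus 3 SD, cut at about 30% in these data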;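 note: 0% = plate median of compound wells and 100% = S159A mutant with DMSO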
#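 Assay system: wild-type mouse ABHD4 protein; compound: single nominal dose of 8.92 µM, 0.89% DMSO final; schedule: 45 min + 60 min at 25 °C; measured by: FP readout, ex 525 nm / em 598 nm; evaluation: % inhibition of FP-Rh probe binding versus controls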
# SIAE primary – blocks human sialic acid acetylesterase; AID 1053197; SIAE FP-Rh probe binding, fluorescence polarization; inhibition, % at 9.66 µM; hit rate 0.69% among 370,000;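 active = inhibition above a cutoff: mean of compounds within the control limits plus 3 SD of those, cut at about 17% in these data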;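 note: 0% = plate median of compound wells and 100% = probe without SIAE protein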
# Target sequence (Q9HAT2 whole entry, looked up): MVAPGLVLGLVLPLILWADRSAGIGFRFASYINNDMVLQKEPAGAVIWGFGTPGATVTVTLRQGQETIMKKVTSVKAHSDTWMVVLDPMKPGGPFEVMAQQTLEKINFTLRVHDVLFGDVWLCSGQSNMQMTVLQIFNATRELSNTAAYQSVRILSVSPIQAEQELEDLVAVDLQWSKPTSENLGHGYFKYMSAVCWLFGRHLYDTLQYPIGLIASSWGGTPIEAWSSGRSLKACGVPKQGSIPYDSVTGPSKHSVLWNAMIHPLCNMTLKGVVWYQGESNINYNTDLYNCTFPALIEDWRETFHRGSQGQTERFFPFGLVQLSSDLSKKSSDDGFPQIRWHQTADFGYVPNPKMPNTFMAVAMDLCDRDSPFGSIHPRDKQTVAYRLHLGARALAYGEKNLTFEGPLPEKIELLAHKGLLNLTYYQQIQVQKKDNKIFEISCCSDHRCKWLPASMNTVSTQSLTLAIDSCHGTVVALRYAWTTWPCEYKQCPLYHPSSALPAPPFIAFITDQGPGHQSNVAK
# pPAFAH FP conf – confirmation of human plasma PAF acetylhydrolase (pPAFAH) inhibitors | shares compounds with pPAFAH FP inh | recombinant pPAFAH, FP-Rh probe fluorescence polarization | inhibition, % at 3.39 µM | hit rate 72% among 2,300 | AID 463230;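 active = mean inhibition of the triplicate above the hit cutoff set for the earlier primary screen, cut at about 25% in these data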;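 note: 0% = enzyme with DMSO and 100% = wells lacking pPAFAH enzyme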
# * hit, by the source's call; . = no result given. Most compounds without a hit are left out; they make up all but 2.3% or so of the library.
SMILES,pPAFAH FP inh,TCR CD3 inh,HTRA1 inhibitor,mABHD4 FP,SIAE primary,pPAFAH FP conf
Oc1c(Br)cc(Br)c(/C=N/n2c(-c3ccccc3)n[nH]c2=S)c1Br,42*,0,3,9,13,53*
COc1ccc2ccccc2c1/C=N/NC(=S)Nc1cc(S(=O)(=O)N2CCOCC2)ccc1N1CCOCC1,7,4,-21,6,1,.
C[C@H]1[C@@H](OC(=O)NCc2ccco2)CC[C@@]23CCCN2C(=O)CCC[C@@H]13,.,.,.,-4,8,.
Cc1cc(NC(=O)COC(=O)CNS(=O)(=O)c2ccc(C)c(C)c2)no1,7,4,-5,3,-6,.
COCCNC(=O)/C(C#N)=C/c1cc(C)n(-c2ccc(C)cc2)c1C,55*,5,2,-5,6,52*
O=C(Nc1ccc(Cl)cc1)C1CCCN1S(=O)(=O)c1cccnc1 (stereo not drawn),.,.,.,-4,-5,.
CC(C)(C)c1ccc(C(=O)N2CCOC23CCCCC3)cc1,.,0,.,1,0,.
COCCOC(=O)c1c(C)nc(SCC(=O)Nc2ccc(OC)cc2)c(C#N)c1-c1ccco1,27*,-6,-9,-9,0,.
COc1ccc(Cn2ccc3ccc(-c4ccc5ccn(C(=O)C6CCCCC6)c5c4)cc32)cc1,.,.,.,0,-4,.
COc1cc(C(=O)NCCCN2CCCC2=O)cc(Br)c1OCc1ccccc1,79*,-5,-10,-3,-2,9
O=[N+]([O-])c1c(NCCO)cc(N2CCC3(CC2)OCCO3)c2nonc12,4,-2,-5,3,6,.
O=C(CSc1c(F)c(F)cc(F)c1F)Nc1ccc(C2SCCS2)cc1,90*,2,-6,1,10,4
Cc1ccc(NC(=O)CN2C(=O)N/C(=C/c3cc(C)n(-c4ccc(C(=O)O)cc4)c3C)C2=O)cc1,.,5,-11,-2,-1,.
O=C(CSCc1n[nH]c(=O)[nH]1)NCCOc1cccc(Oc2ccccc2)c1,36*,-5,7,-6,-10,7
O[C@H](COc1cccc(Br)c1)CN1CCC(C(O)(c2ccccc2)c2ccccc2)CC1,.,.,.,14,-2,.
CCCCn1c(N)c(N(CCOC)C(=O)c2ccc(-c3cccc(C(F)(F)F)c3)o2)c(=O)[nH]c1=O,39*,6,-3,-11,-2,17
O=C(O)CN1CCN(Cc2ccccc2F)C1=O,58*,5,0,2,5,2
CC(=O)Nc1ccc(NC(=O)CC2Nc3cccc4cccc(c34)NC2=O)cc1 (stereo not drawn),20,4,13,20,7,.
CC(C)(C)C(=O)Nc1scc(-c2ccc(-c3ccccc3)cc2)c1C(=O)O,43*,-5,-8,-44,-4,25*
NC(=O)Cn1c(=O)n(Cc2ccco2)c(=O)c2c3c(sc21)CCCCC3,36*,12,4,4,-2,15
N#Cc1c(-c2ccccc2Cl)cc(-c2ccccc2)nc1Br,35*,2,-44,-6,-9,16
O=C(Nc1nc(-c2ccco2)c(-c2ccco2)s1)C1CC(=O)N(c2ccc3c(c2)OCCO3)C1 (stereo not drawn),47*,8,11,-1,9,41*
CC(=O)Nc1ccc(NC(=O)C(C)c2cccc(C(=O)c3ccccc3)c2)cc1 (stereo not drawn),30*,-1,-5,-11,9,.
COC(=O)[C@]12CCCCC=C1N(Cc1ccc(OC)cc1)C(=O)[C@@H]2CC(=O)N1CCSCC1,.,.,.,1,6,.
Clc1cccc(CSc2ncnc3sc4c(c23)CCCC4)c1,.,.,.,0,-1,.
O=C(Nc1ccc(S(=O)(=O)Nc2ccccc2)cc1)C1COc2ccccc2O1 (stereo not drawn),40*,4,-49,-27,-25,35*
COC(=O)[C@]12C[C@H](CC(=O)NCCCN3CCCC3=O)C(=O)N(Cc3cccc4ccccc34)C1=C[C@H](COCc1ccccc1)O[C@@H]2C,.,.,.,-3,8,.
CC(=O)c1ccc(-n2c(CCC(=O)O)ccc2-c2cccs2)cc1,6,0,10,4,4,.
c1ccc2c(c1)[nH]c1ccccc12,-2,6,-15,-5,-2,.
